These results are taken from ChEMBL document CHEMBL3091299, “Adamantyl derivative as a potent inhibitor of Plasmodium FK506 binding protein 35” (ACS Med Chem Lett, 2013).

Calls of active or inactive are those of the source. No cut-off for these calls is given here.

What is called IC50 is the point on the concentration scale where inhibition reaches its midpoint.

The subject of test [1] is Plasmodium falciparum. The test is described as follows: Antimicrobial activity against Plasmodium falciparum 3D7 infected in erythrocytes assessed as schizont-stage maturation at 500 nM after 4 to 24 hrs by Giemsa-staining based microscopy relative to control. It counts as functional, organism-based.
Test [2] has as its system Plasmodium falciparum. The test is described as follows: Antimicrobial activity against Plasmodium falciparum 3D7 infected in erythrocytes assessed as ring-stage maturation at 500 nM after 4 to 24 hrs by Giemsa-staining based microscopy relative to control. It counts as functional, organism-based.
A short description of test [3]: Inhibition of Plasmodium falciparum recombinant FKBP35 using Succ-Ala-Leu-Pro-Phe-pNA as substrate after 30 mins by UV-Vis spectrophotometry in presence of alpha-chymotrypsin.
For test [4], the system named is Plasmodium falciparum. The test is described as follows: Antimicrobial activity against Plasmodium falciparum 3D7 infected in erythrocytes assessed as disintegration of trophozoite-stage maturation at 500 nM after 16 hrs by Giemsa-staining based microscopy relative to control. In kind it is functional, organism-based.
The test system of test [5] is Plasmodium falciparum. The test is described as follows: Antimicrobial activity against mid-ring stage Plasmodium falciparum 3D7 infected in erythrocytes assessed as reduction in parasitemia at 500 nM after 8 hrs by Giemsa-staining based microscopy relative to control. In kind it is functional, organism-based. The gist of the method:
(§1)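 Highly synchronized ring-infected erythrocytes (3D7) followed over one full 48 h intraerythrocytic cycle with inhibitor, chloroquine, artemisinin, or no treatment. Parasitaemia (%) and morphology were scored from Giemsa-stained smears every 8 h, with untreated parasites as reference.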

Test [6] concerns Plasmodium falciparum. Nature of the test: Antimicrobial activity against mid-ring stage Plasmodium falciparum 3D7 infected in erythrocytes assessed as reduction in trophozoite stage development at 500 nM after 16 to 24 hrs by Giemsa-staining based microscopy relative to control. In kind it is functional, organism-based. The gist of the method: as §1
Test [7] relates to Plasmodium falciparum. Nature of the test: Antimicrobial activity against mid-ring stage Plasmodium falciparum 3D7 infected in erythrocytes assessed as death and disintegration of parasite at 500 nM after 16 to 24 hrs by Giemsa-staining based microscopy relative to control. It counts as functional, organism-based. The gist of the method:
as §1

Test [8] relates to Plasmodium falciparum. Nature of the test: Antimicrobial activity against mid-ring stage Plasmodium falciparum 3D7 infected in erythrocytes assessed as change in parasite morphology at 500 nM after 8 hrs by Giemsa-staining based microscopy relative to control. It counts as functional, organism-based. The gist of the method: as §1
Test [9] is described as follows: Inhibition of Plasmodium vivax recombinant FKBP35 using Succ-Ala-Leu-Pro-Phe-pNA as substrate after 30 mins by UV-Vis spectrophotometry in presence of alpha-chymotrypsin.
Test [10] deals with Plasmodium falciparum. The test is described as follows: Antimicrobial activity against Plasmodium falciparum 3D7 infected in erythrocytes assessed as impairment of trophozoite-stage maturation at 500 nM after 8 hrs by Giemsa-staining based microscopy relative to control. In kind it is functional, organism-based.
For another test, the species on record is Homo sapiens. The test is described as follows: Inhibition of human recombinant calcineurin phosphatase activity using RII phosphopeptide as substrate incubated 10 to 30 mins prior to substrate addition by spectrophotometry.

As for `O=C(NNC(=O)C12CC3CC(CC(C3)C1)C2)c1cccc2ccccc12`, the outcome in the test on Plasmodium falciparum [1] and with Plasmodium falciparum [2] was inactive. Moreover, in test [3], the IC50 stood at 49.3 nM.
In the case of `O=C(NNC(=O)C12CC3CC(CC(C3)C1)C2)c1ccncc1`, the outcome in the test with Plasmodium falciparum [4], in the test with Plasmodium falciparum [6], in the test with Plasmodium falciparum [7] and in the test with Plasmodium falciparum [10] was Active. Besides, the result in the test with Plasmodium falciparum [1], in the test on Plasmodium falciparum [5], in the test on Plasmodium falciparum [2] and in the test on Plasmodium falciparum [8] was inactive. Further, the IC50 in test [9] stood at 75 nM; in test [3] it was 83 nM. Moreover, in the test listed under Homo sapiens, the inhibition result is “inactive”.
As to `C[C@@H]1CC[C@H]2[C@@H](C)C(=O)O[C@@H]3O[C@@]4(C)CC[C@@H]1[C@]32OO4`, the result with Plasmodium falciparum [5] was Active.
Consider `CCN(CC)CCCC(C)Nc1ccnc2cc(Cl)ccc12` (stereo not drawn), for which the result in the test with Plasmodium falciparum [5] and in the test with Plasmodium falciparum [8] was inactive. For the same compound, the result in the test with Plasmodium falciparum [6] and in the test on Plasmodium falciparum [7] was Active.
In the case of `C=CC[C@@H]1/C=C(\C)C[C@H](C)C[C@H](OC)[C@H]2O[C@@](O)(C(=O)C(=O)N3CCCC[C@H]3C(=O)O[C@H](/C(C)=C/[C@@H]3CC[C@@H](O)[C@H](OC)C3)[C@H](C)[C@@H](O)CC1=O)[C@H](C)C[C@@H]2OC`, in the test filed under Homo sapiens, the inhibition entry was “Active”.
For the compound `O=C(NNC(=O)C12CC3CC(CC(C3)C1)C2)c1ccccc1`, the outcome with Plasmodium falciparum [1] and with Plasmodium falciparum [2] was inactive. Also, in test [3], the half-inhibitory concentration (IC50) was determined as 94.8 nM.
